Measured values from ChEMBL document CHEMBL1687930 (J Med Chem, 2011).
Activity calls are given as the source filed them. No cut-off for these calls is given here.

test system: not listed separately; test: Growth inhibition of dog MDCK2-MDR1 cells overexpressing human P-glycoprotein; type: functional; settings: Canis lupus familiaris, MDCK-II
Outline: (§1)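 Parental lines (MDCKII, LLC-PK1) and matched Pgp-overexpressing lines (MDCKII-MDR1, about 500-fold Pgp; L-MDR1, about 25000-fold Pgp) were tested with and without the Pgp inhibitor LY335979. Each experiment was run at least in triplicate, with 8 wells per concentration. GI50 came from a nonlinear four-parameter sigmoidal concentration-response fit.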

Row | SMILES | GI50
1 | CCc1ccc(C(SC[C@H](N)C(=O)O)(c2ccccc2)c2ccccc2)cc1 | 560 nM
2 | CCCc1ccc(C(SC[C@H](N)C(=O)O)(c2ccccc2)c2ccccc2)cc1 | 1680 nM
3 | NCCSC(c1ccccc1)(c1ccccc1)c1ccccc1 | 570 nM
4 | CC(C)c1ccc(C(SC[C@H](N)C(=O)O)(c2ccccc2)c2ccccc2)cc1 | 2750 nM
5 | N[C@@H](CSC(c1ccccc1)(c1ccccc1)c1ccc(Cl)cc1)C(=O)O | 560 nM

biological target: T1, Kinesin-like protein KIF11 (Homo sapiens) (UniProt P52732); test: Binding affinity to Eg5 at 2 mM by crystallography; settings: not given
T1 sequence (whole entry): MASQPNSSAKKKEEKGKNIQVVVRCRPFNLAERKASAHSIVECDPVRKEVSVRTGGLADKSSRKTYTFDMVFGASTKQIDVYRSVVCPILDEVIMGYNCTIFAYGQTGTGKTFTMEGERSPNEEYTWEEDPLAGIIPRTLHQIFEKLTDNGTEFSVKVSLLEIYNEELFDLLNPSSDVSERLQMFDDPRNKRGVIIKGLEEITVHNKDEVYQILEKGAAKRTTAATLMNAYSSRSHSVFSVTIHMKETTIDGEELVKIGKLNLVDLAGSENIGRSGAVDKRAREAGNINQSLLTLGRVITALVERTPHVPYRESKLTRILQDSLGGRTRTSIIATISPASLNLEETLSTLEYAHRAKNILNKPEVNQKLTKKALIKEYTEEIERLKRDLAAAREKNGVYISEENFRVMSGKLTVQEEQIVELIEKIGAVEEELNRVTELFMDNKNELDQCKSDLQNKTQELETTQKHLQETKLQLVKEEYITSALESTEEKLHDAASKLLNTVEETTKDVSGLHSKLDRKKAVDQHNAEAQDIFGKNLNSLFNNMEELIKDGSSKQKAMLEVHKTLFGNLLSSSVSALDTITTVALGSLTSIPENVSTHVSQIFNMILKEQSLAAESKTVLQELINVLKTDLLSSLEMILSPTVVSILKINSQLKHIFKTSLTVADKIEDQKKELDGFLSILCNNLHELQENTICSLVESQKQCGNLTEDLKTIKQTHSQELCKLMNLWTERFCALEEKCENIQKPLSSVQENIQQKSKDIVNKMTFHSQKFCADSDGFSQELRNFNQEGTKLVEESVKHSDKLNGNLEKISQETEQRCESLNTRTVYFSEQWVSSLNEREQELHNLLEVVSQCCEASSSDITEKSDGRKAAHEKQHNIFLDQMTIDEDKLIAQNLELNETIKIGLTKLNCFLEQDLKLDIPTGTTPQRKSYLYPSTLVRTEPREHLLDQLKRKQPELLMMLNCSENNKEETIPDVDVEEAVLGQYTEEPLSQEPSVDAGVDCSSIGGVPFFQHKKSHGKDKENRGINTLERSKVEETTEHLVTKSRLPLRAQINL

Row | SMILES | Activity
6 | CCC(C)C(SC[C@H](N)C(=O)O)(c1ccccc1)c1ccccc1 (mixture of isomers) | Active
7 | N[C@@H](CSC(c1ccccc1)(c1ccccc1)c1ccc(Cl)cc1)C(=O)O | Active

test system: not listed separately; test: Growth inhibition of pig L-MDR1 cells overexpressing human P-glycoprotein in presence of P-glycoprotein inhibitor LY335979; type: functional; settings: Sus scrofa; outline: as §1

Row | SMILES | GI50
8 | CCc1ccc(C(SC[C@H](N)C(=O)O)(c2ccccc2)c2ccccc2)cc1 | 160 nM
9 | CCCc1ccc(C(SC[C@H](N)C(=O)O)(c2ccccc2)c2ccccc2)cc1 | 1760 nM
10 | NCCSC(c1ccccc1)(c1ccccc1)c1ccccc1 | 4810 nM
11 | CC(C)c1ccc(C(SC[C@H](N)C(=O)O)(c2ccccc2)c2ccccc2)cc1 | 1050 nM
12 | N[C@@H](CSC(c1ccccc1)(c1ccccc1)c1ccc(Cl)cc1)C(=O)O | 1610 nM

test system: LLC-PK1; test: Upregulation of P-glycoprotein mRNA expression in pig LLC-PK1 cells; type: functional, Sus scrofa; settings: not given

Row | SMILES | fold change (FC)
13 | NCCSC(c1ccccc1)(c1ccccc1)c1ccccc1 | 25000
14 | CCOC(=O)C1=C(C)NC(=S)N[C@H]1c1cccc(O)c1 [S-MENASTROL] | 25000

test system: not listed separately; test: Growth inhibition of dog MDCK2 cells in presence of P-glycoprotein inhibitor LY335979; type: functional; settings: Canis lupus familiaris, MDCK-II; outline: as §1

Row | SMILES | GI50
15 | CCc1ccc(C(SC[C@H](N)C(=O)O)(c2ccccc2)c2ccccc2)cc1 | 290 nM
16 | CCCc1ccc(C(SC[C@H](N)C(=O)O)(c2ccccc2)c2ccccc2)cc1 | 710 nM
17 | NCCSC(c1ccccc1)(c1ccccc1)c1ccccc1 | 850 nM
18 | CC(C)c1ccc(C(SC[C@H](N)C(=O)O)(c2ccccc2)c2ccccc2)cc1 | 840 nM
19 | N[C@@H](CSC(c1ccccc1)(c1ccccc1)c1ccc(Cl)cc1)C(=O)O | 330 nM

test system: MDCK-II; test: Ratio of GI50 for dog MDCK2-MDR1 cells overexpressing human P-glycoprotein to GI50 for dog MDCK2 cells; type: functional, Canis lupus familiaris; settings: not given

Row | SMILES | RatioGI50
20 | CCc1ccc(C(SC[C@H](N)C(=O)O)(c2ccccc2)c2ccccc2)cc1 | 2.4
21 | CCCc1ccc(C(SC[C@H](N)C(=O)O)(c2ccccc2)c2ccccc2)cc1 | 2.5
22 | NCCSC(c1ccccc1)(c1ccccc1)c1ccccc1 | 0.8
23 | CC(C)c1ccc(C(SC[C@H](N)C(=O)O)(c2ccccc2)c2ccccc2)cc1 | 3.5
24 | N[C@@H](CSC(c1ccccc1)(c1ccccc1)c1ccc(Cl)cc1)C(=O)O | 2

test system: not listed separately; test: Upregulation of P-glycoprotein mRNA expression in dog MDCK2 cells; type: functional, cell-based; settings: Canis lupus familiaris; MDCK-II

Row | SMILES | fold change (FC)
25 | NCCSC(c1ccccc1)(c1ccccc1)c1ccccc1 | 500

biological target: T2, Kinesin-like protein KIF11 (Homo sapiens, UniProt P52732); test: Inhibition of untagged human Eg5 basal ATPase activity; settings: read-out: Ki(app)
T2 sequence (P52732 whole entry): T1 sequence (whole entry)

Row | SMILES | Ki
26 | CCc1ccc(C(SC[C@H](N)C(=O)O)(c2ccccc2)c2ccccc2)cc1 | < 50 nM
27 | CCCc1ccc(C(SC[C@H](N)C(=O)O)(c2ccccc2)c2ccccc2)cc1 | < 50 nM
28 | NCCSC(c1ccccc1)(c1ccccc1)c1ccccc1 | 156 nM
29 | CC(C)c1ccc(C(SC[C@H](N)C(=O)O)(c2ccccc2)c2ccccc2)cc1 | < 50 nM
30 | N[C@@H](CSC(c1ccccc1)(c1ccccc1)c1ccc(Cl)cc1)C(=O)O | < 50 nM

biological target: T1, Kinesin-like protein KIF11 (Homo sapiens); test: as above; settings: not given

Row | SMILES | inhibition
31 | CN(C)[C@@H](CSC(c1ccccc1)(c1ccccc1)c1ccccc1)C(=O)O | inactive

biological target: T2, Kinesin-like protein KIF11; test: Inhibition of untagged human Eg5 microtubule-stimulated ATPase activity; settings: not given

Row | SMILES | IC50
32 | CCC(C)C(SC[C@H](N)C(=O)O)(c1ccccc1)c1ccccc1 (mixture of isomers) | 549 nM
33 | CCc1ccc(C(SC[C@H](N)C(=O)O)(c2ccccc2)c2ccccc2)cc1 | 55.4 nM
34 | CCCc1ccc(C(SC[C@H](N)C(=O)O)(c2ccccc2)c2ccccc2)cc1 | 85.9 nM
35 | NCCSC(c1ccccc1)(c1ccccc1)c1ccccc1 | 396 nM
36 | CC(C)c1ccc(C(SC[C@H](N)C(=O)O)(c2ccccc2)c2ccccc2)cc1 | 144 nM
37 | N[C@@H](CSC(c1ccccc1)(c1ccccc1)c1ccc(Cl)cc1)C(=O)O | 53.3 nM

biological target: T1, Kinesin-like protein KIF11 (Homo sapiens); test: as above; settings: not given

Row | SMILES | inhibition
38 | CN(C)[C@@H](CSC(c1ccccc1)(c1ccccc1)c1ccccc1)C(=O)O | inactive

test system: LLC-PK1; test: Growth inhibition of pig LLC-PK1 cells in presence of P-glycoprotein inhibitor LY335979; type: functional; settings: Sus scrofa; outline: as §1

Row | SMILES | GI50
39 | CCc1ccc(C(SC[C@H](N)C(=O)O)(c2ccccc2)c2ccccc2)cc1 | 300 nM
40 | CCCc1ccc(C(SC[C@H](N)C(=O)O)(c2ccccc2)c2ccccc2)cc1 | 1100 nM
41 | NCCSC(c1ccccc1)(c1ccccc1)c1ccccc1 | 3880 nM
42 | CC(C)c1ccc(C(SC[C@H](N)C(=O)O)(c2ccccc2)c2ccccc2)cc1 | 1510 nM
43 | N[C@@H](CSC(c1ccccc1)(c1ccccc1)c1ccc(Cl)cc1)C(=O)O | 2450 nM

test system: not listed separately; test: Growth inhibition of pig L-MDR1 cells overexpressing human P-glycoprotein; type: functional; settings: Sus scrofa; outline: as §1

Row | SMILES | GI50
44 | CCc1ccc(C(SC[C@H](N)C(=O)O)(c2ccccc2)c2ccccc2)cc1 | 10800 nM
45 | CCCc1ccc(C(SC[C@H](N)C(=O)O)(c2ccccc2)c2ccccc2)cc1 | 37600 nM
46 | NCCSC(c1ccccc1)(c1ccccc1)c1ccccc1 | 4830 nM
47 | CC(C)c1ccc(C(SC[C@H](N)C(=O)O)(c2ccccc2)c2ccccc2)cc1 | 36700 nM
48 | N[C@@H](CSC(c1ccccc1)(c1ccccc1)c1ccc(Cl)cc1)C(=O)O | 6210 nM

test system: P388; test: Upregulation of P-glycoprotein mRNA expression in mouse P388 cells; type: functional; settings: not given

Row | SMILES | fold change (FC)
49 | CCOC(=O)C1=C(C)NC(=S)N[C@H]1c1cccc(O)c1 [S-MENASTROL] | 20000

test system: not listed separately; test: Growth inhibition of dog MDCK2 cells; type: functional; settings: Canis lupus familiaris, MDCK-II; outline: as §1

Row | SMILES | GI50
50 | CCc1ccc(C(SC[C@H](N)C(=O)O)(c2ccccc2)c2ccccc2)cc1 | 230 nM
51 | CCCc1ccc(C(SC[C@H](N)C(=O)O)(c2ccccc2)c2ccccc2)cc1 | 680 nM
52 | NCCSC(c1ccccc1)(c1ccccc1)c1ccccc1 | 740 nM
53 | CC(C)c1ccc(C(SC[C@H](N)C(=O)O)(c2ccccc2)c2ccccc2)cc1 | 780 nM
54 | N[C@@H](CSC(c1ccccc1)(c1ccccc1)c1ccc(Cl)cc1)C(=O)O | 280 nM

test system: not listed separately; test: Growth inhibition of dog MDCK2-MDR1 cells overexpressing human P-glycoprotein in presence of P-glycoprotein inhibitor LY335979; type: functional; settings: Canis lupus familiaris, MDCK-II; outline: as §1

Row | SMILES | GI50
55 | CCc1ccc(C(SC[C@H](N)C(=O)O)(c2ccccc2)c2ccccc2)cc1 | 170 nM
56 | CCCc1ccc(C(SC[C@H](N)C(=O)O)(c2ccccc2)c2ccccc2)cc1 | 630 nM
57 | NCCSC(c1ccccc1)(c1ccccc1)c1ccccc1 | 610 nM
58 | CC(C)c1ccc(C(SC[C@H](N)C(=O)O)(c2ccccc2)c2ccccc2)cc1 | 880 nM
59 | N[C@@H](CSC(c1ccccc1)(c1ccccc1)c1ccc(Cl)cc1)C(=O)O | 270 nM

test system: P388; test: Ratio of inhibition of growth in P-glycoprotein overexpressing mouse P388 cells to inhibition of growth in mouse P388; type: functional; settings: not given

Row | SMILES | Ratio
60 | CCOC(=O)C1=C(C)NC(=S)N[C@H]1c1cccc(O)c1 [S-MENASTROL] | 1

test system: not listed separately; test: Ratio of inhibition of growth in P-glycoprotein overexpressing human A2780-AD10 cells to inhibition of growth in human A2780; type: functional, A2780 ADR; settings: not given

Row | SMILES | Ratio
61 | CCCCN1C(=O)[C@@H]2Cc3c([nH]c4ccccc34)[C@@H](c3cccc(O)c3)N2C1=O | 2.4

test system: LLC-PK1; test: Growth inhibition of pig LLC-PK1 cells; type: functional; settings: Sus scrofa; outline: as §1

Row | SMILES | GI50
62 | CCc1ccc(C(SC[C@H](N)C(=O)O)(c2ccccc2)c2ccccc2)cc1 | 340 nM
63 | CCCc1ccc(C(SC[C@H](N)C(=O)O)(c2ccccc2)c2ccccc2)cc1 | 1950 nM
64 | NCCSC(c1ccccc1)(c1ccccc1)c1ccccc1 | 3290 nM
65 | CC(C)c1ccc(C(SC[C@H](N)C(=O)O)(c2ccccc2)c2ccccc2)cc1 | 1050 nM
66 | N[C@@H](CSC(c1ccccc1)(c1ccccc1)c1ccc(Cl)cc1)C(=O)O | 2110 nM

test system: LLC-PK1; test: Ratio of GI50 for pig L-MDR1 cells overexpressing human P-glycoprotein to GI50 for pig LLC-PK1 cells; type: functional, Sus scrofa; settings: not given
Outline: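 MDR ratio is the GI50 in L-MDR1 cells (Pgp-overexpressing) divided by the GI50 in parental LLC-PK1 cells. Each GI50 came from growth inhibition run at least in triplicate, with 8 wells per concentration, fitted by a four-parameter sigmoidal model.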

Row | SMILES | RatioGI50 | Ratio
67 | CCc1ccc(C(SC[C@H](N)C(=O)O)(c2ccccc2)c2ccccc2)cc1 | 31.8 | –
68 | CCCc1ccc(C(SC[C@H](N)C(=O)O)(c2ccccc2)c2ccccc2)cc1 | 19.3 | –
69 | NCCSC(c1ccccc1)(c1ccccc1)c1ccccc1 | 1.5 | –
70 | CC(C)c1ccc(C(SC[C@H](N)C(=O)O)(c2ccccc2)c2ccccc2)cc1 | 34.8 | –
71 | CCOC(=O)C1=C(C)NC(=S)N[C@H]1c1cccc(O)c1 [S-MENASTROL] | – | 1
72 | N[C@@H](CSC(c1ccccc1)(c1ccccc1)c1ccc(Cl)cc1)C(=O)O | 2.9 | –

test system: KB 3-1; test: Ratio of inhibition of growth in P-glycoprotein overexpressing […] inhibition of growth in human KB-3-1 cells; type: functional; settings: not given

Row | SMILES | Ratio
73 | CN1CC[C@H](N(C)C(=O)N2CC(c3cc(F)ccc3F)=C[C@@]2(CO)c2ccccc2)[C@H](F)C1 | 4.5
